Data set [1] concerns the target T1, Heat shock protein HSP 90-alpha (Homo sapiens, UniProt P07900). Briefly: Binding affinity to human recombinant Hsp90alpha N-terminal domain by isothermal titration calorimetry.
Data set [2] concerns SK-BR-3. Briefly: Cytotoxicity against human SKBR3 cells after 72 hrs. It is filed as functional, cell-based. The note with it: SK-BR-3, 72 h. The procedure, abridged: (§1)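 Viability was read by CellTiter-Glo luminescent assay. Values are means of three independent determinations.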
A further data set relates to HCT-116. Briefly: Cytotoxicity against human HCT116 cells after 72 hrs. It is filed as functional, cell-based. Particulars: HCT-116, 72 h. The procedure, abridged:
as §1

A short description of data set [3]: Cytotoxicity against NQ01-deficient human MDA468 cells after 72 hrs. It is filed as functional, cell-based. Particulars: MDA-MB-468, 72 h. The procedure, abridged: as §1
The subject of the next data set is NCI-H596. The experiment in a line: Cytotoxicity against NQ01-deficient human NCI-H596 cells after 72 hrs. Format: functional, cell-based. The note with it: NCI-H596, 72 h. The procedure, abridged: as §1
For another data set, the system named is SK-OV-3. Briefly: Cytotoxicity against human SKOV3 cells after 72 hrs. Format: functional, cell-based. The note with it: SK-OV-3, 72 h. In outline: as §1
In data set [4] the test system is MCF7. The experiment in a line: Cytotoxicity against human MCF7 cells after 72 hrs. Format: functional, cell-based. Particulars: MCF7, 72 h. The procedure, abridged:
as §1

Data set [5] concerns MCF7. Briefly: Cytotoxicity against human MCF7 cells after 72 hrs in presence of NQO1 inhibitor dicoumarol. The note with it: MCF7, 72 h. It is filed as functional, cell-based. The procedure, abridged: as §1
The test system of data set [6] is SK-BR-3. Briefly: Cytotoxicity against human SKBR3 cells after 72 hrs in presence of NQO1 inhibitor dicoumarol. Format: functional, cell-based. Particulars: SK-BR-3, 72 h. In outline: as §1
The test system of data set [7] is COLO 205. Briefly: Antitumor activity against human COLO205 tumor bearing mouse assessed as reduction of tumor volume at 90 mg/kg, iv administered once daily for 5 days with 2 day interval for total 13 doses. It is filed as functional, organism-based. Details: dose 90 mg/kg. The procedure, abridged: (§2)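 COLO205 tumor-bearing mice received iv doses of vehicle or test agent (15, 30 or 90 mg/kg) daily for 5 days, then a 2-day holiday, for 13 doses in total. Groups had 10 mice each. Tumor growth was followed over the dosing period and compared with vehicle.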

The test system of data set [8] is COLO 205. Briefly: Antitumor activity against human COLO205 tumor bearing mouse assessed as reduction of tumor volume at 15 mg/kg, iv once daily for 5 days with 2 day interval for total 13 doses. It is filed as functional, organism-based. Further details: dose 15 mg/kg. The procedure, abridged:
as §2

For data set [9], the system named is Mus musculus. The experiment in a line: Toxicity in human COLO205 tumor bearing nu/nu mouse assessed as body weight change at 30 mg/kg, iv administered once daily for 5 days with 2 day interval for total 13 doses. It is filed as organism-based. Further details: dose 30 mg/kg, route intravenous. Particulars: in vivo.
For data set [10], the system named is Mus musculus. Briefly: Toxicity in human COLO205 tumor bearing nu/nu mouse assessed as body weight change at 15 mg/kg, iv administered once daily for 5 days with 2 day interval for total 13 doses. It is filed as organism-based. Particulars: in vivo. Details: dose 15 mg/kg, route intravenous.
Data set [11] relates to COLO 205. Briefly: Antitumor activity against human COLO205 tumor bearing mouse assessed as reduction of tumor volume at 30 mg/kg, iv administered once daily for 5 days with 2 day interval for total 13 doses. Format: functional, organism-based. Further details: dose 30 mg/kg. The procedure, abridged:
as §2

For data set [12], the target named is T1, Heat shock protein HSP 90-alpha. Briefly: Binding affinity to human recombinant Hsp90alpha N-terminal domain by scintillation proximity assay.
The test system of data set [13] is Mus musculus. Briefly: Inhibition of HSP90 in human COLO205 tumor bearing nu/nu mouse assessed as induction of HSP70 expression at 30 mg/kg, […] after 4 hrs by ELISA. Further details: dose 30 mg/kg. Format: functional, organism-based. In outline: (§3)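 COLO205 xenograft mice were given a single dose. Tumors were harvested 4 or 24 h later and tumor lysates assayed by ELISA for Hsp70 or ErbB2 protein levels. Vehicle-dosed mice served as comparison.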
A general note: In an ELISA, binding on a coated surface is turned into a signal by an enzyme label.

Data set [14] deals with Mus musculus. Briefly: Inhibition of HSP90 in human COLO205 tumor bearing nu/nu mouse assessed as induction of HSP70 expression at 30 mg/kg, […] after 24 hrs by ELISA. Format: functional, organism-based. Further details: dose 30 mg/kg. In outline: as §3
Data set [15] relates to Mus musculus. Briefly: Inhibition of HSP90 in human COLO205 tumor bearing nu/nu mouse assessed as reduction of ErbB2 protein level at 30 mg/kg, […] after 4 hrs by ELISA. It is filed as functional, organism-based. Details: dose 30 mg/kg. In outline: as §3
In data set [16] the test system is COLO 205. Briefly: Antitumor activity against human COLO205 tumor bearing mouse assessed as reduction of tumor volume dosed intravenously once daily for 5 days with 2 day interval for total 13 doses. Format: functional, organism-based. In outline:
as §2

Data set [17] concerns Mus musculus. Briefly: Inhibition of HSP90 in human COLO205 tumor bearing nu/nu mouse assessed as reduction of ErbB2 protein level at 30 mg/kg, iv after 24 hrs by ELISA.

pIC50, pKd: −log10 of the molar value. The source made the active and inactive calls. No cut-off for these calls is given here.

Take `CO[C@H]1/C=C\C=C(/C)C(=O)Nc2ccc(O)c(c2)C[C@@H](C)C[C@H](OC)[C@H](O)[C@@H](C)/C=C(\C)[C@@H]1OC(N)=O`: in data set [1], the pKd is 8.60. The pIC50 is 7.08 with SK-BR-3 [2], 6.75 with HCT-116, 6.80 in data set [3] and 6.49 in the data set on NCI-H596.

With `CO[C@H]1C[C@H](C)Cc2cccc(c2)NC(=O)/C(C)=C/CC[C@H](OC)[C@@H](OC(N)=O)/C(C)=C/[C@H](C)[C@H]1O`, the pKd in [1] was 8.27. The pIC50 with SK-BR-3 [2] is 7.02; in the data set with SK-OV-3 it was 6.49; with HCT-116, 6.62; with MCF7 [4] it was 6.86; in data set [3], 6.72; with NCI-H596 it was 6.41.

For `C=CCNC1=C2C[C@@H](C)C[C@H](OC)[C@H](O)[C@@H](C)/C=C(\C)[C@H](OC(N)=O)[C@@H](OC)/C=C\C=C(/C)C(=O)NC(=CC1=O)C2=O` [TANESPIMYCIN], the pIC50 with MCF7 [5] was 6.18; with SK-BR-3 [6], 6.39; in the data set on SK-BR-3 [2] it was 7.36; in the data set with SK-OV-3, 6.62; in the data set on HCT-116 it was 6.69; in the data set on MCF7 [4], 7.24. Further, the results for the negative-log IC50 (pIC50) (in [3]; in the data set on NCI-H596) were 5.82 and 5.80, respectively. The outcome in the data set on COLO 205 [7] and with COLO 205 [8] was Active.

Turning to `CO[C@H]1C[C@H](C)Cc2cc(cc(Cl)c2O)NC(=O)/C(C)=C/CC[C@H](OC)[C@@H](OC(N)=O)/C(C)=C/[C@H](C)[C@H]1O`, the Activity result was “Non-toxic” in the data set on Mus musculus [9], “Non-toxic” in the data set on Mus musculus [10] and “Dose-dependent effect” in the data set with COLO 205 [16]. Also, the result in the data set on COLO 205 [11], with Mus musculus [13], with Mus musculus [14], in the data set on Mus musculus [15], in the data set on COLO 205 [8] and in the data set with Mus musculus [17] was Active. In addition, in [12], the pKd was 7.30. In addition, the pIC50 was 6.85 in the data set on SK-OV-3, 6.92 in the data set with HCT-116 and 7.05 in data set [3].

With `CO[C@H]1/C=C\C=C(/C)C(=O)Nc2cc(Cl)c(O)c(c2O)C[C@@H](C)C[C@H](OC)[C@H](O)[C@@H](C)/C=C(\C)[C@@H]1OC(N)=O`, the pIC50 was 6.40 in the data set on SK-BR-3 [2]; 6.46 in the data set on SK-OV-3; 6.37 in the data set on HCT-116; 6.48 in the data set with MCF7 [4]; 6.35 in data set [3]; 6.15 in the data set with NCI-H596.

As to `CO[C@H]1/C=C\C=C(/C)C(=O)NC2=CC(=O)C(NCCN(C)C)=C(C[C@@H](C)C[C@H](OC)[C@H](O)[C@@H](C)/C=C(\C)[C@@H]1OC(N)=O)C2=O` [ALVESPIMYCIN], the pIC50 in the data set with MCF7 [5] was 6.06; in the data set with SK-BR-3 [6], 6.64; in the data set on SK-BR-3 [2], 7.24; with SK-OV-3, 6.91; in the data set with HCT-116, 7.24; in the data set with MCF7 [4], 7.15. In addition, the pIC50 in data set [3] was 5.80; with NCI-H596, 5.96.

On to `CO[C@H]1C[C@H](C)Cc2cc(ccc2O)NC(=O)/C(C)=C/CC[C@H](OC)[C@@H](OC(N)=O)/C(C)=C/[C@H](C)[C@H]1O`, for which the pKd in data set [1] was 9.10. The pIC50 in the data set with SK-BR-3 [2] was 6.08; with HCT-116, 5.98; with MCF7 [4], 6.21; in data set [3], 6.38; with NCI-H596, 5.92.

In general, pKd refers to the Kd on a negative log10 scale, so that one unit is a factor of ten. What is called pIC50 is the negative decadic logarithm of the IC50, by convention in mol/L.

(Values after ChEMBL document CHEMBL1152777, “Potent non-benzoquinone ansamycin heat shock protein 90 inhibitors from genetic engineering of Streptomyces hygroscopicus” (J Med Chem, 2009).)
